Rows were chosen to be rich in hits. Some 1.2% of all compounds tested hit in one or more screens of this group.
CAL PDZ FP-1 = inhibitors of human CAL PDZ peptide binding; purified CAL PDZ, TMR-peptide fluorescence polarization, 1 h; actives 0.02% (n = 330,000); inhibition, % at 20 µM;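 active = highest replicate inhibition of at least 40%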;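 note: plate controls were DMSO neutral control wells for no effect and unlabeled competitor peptide control wells for full effect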
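Material: tagged CAL PDZ protein CerCALP, purified; buffer or medium: sodium phosphate/NaCl buffer pH 7.4 with TCEP, IgG, Thesit; also added: fluorescent TMR peptide probe; schedule: 1 h incubation at room temperature before polarization reading; technique: fluorescence polarization from S- and P-plane intensities, G-factor corrected; control set: unlabelled peptide and DMSO controls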
CAL PDZ FP-2 = inhibitors of human CAL PDZ peptide binding; inhibition, % at 24.9 µM; purified CAL PDZ, TMR-peptide fluorescence polarization, 1 h; actives 0.92% (n = 300,000); Q9HD26;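 active = mean inhibition of at least 30% with at least half of replicates also reaching 30%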;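 note: 0% = DMSO neutral control and 100% = excess unlabeled competitor peptide PRC23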
ARNT TACC3 PPI = disrupts binding between human ARNT and TACC3 | inhibition, % at 9.99 µM | Q9Y6A5 | AlphaScreen His-ARNT PAS-B/GST-TACC3 binding, luminescence; TACC3 fragment carries E629A point mutation | actives 0.66% (n = 390,000);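 active = mean inhibition of replicates at least 50% and at least half of replicates each reaching 50%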;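 note: 0% = complete ARNT plus TACC3 wells and 100% = ARNT alone without TACC3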
* = called active by the depositor; nt = no result given.

SMILES	CAL PDZ FP-1	CAL PDZ FP-2	ARNT TACC3 PPI
O=C(NCc1csc(-c2cccs2)n1)C1CCCCC1	0	33*	-5
Cc1ccc(NC(=O)CCNS(=O)(=O)c2ccccc2)cc1S(=O)(=O)N1CCOCC1	-1	-2	20
CC(=O)NC[C@@H]1[C@@H](c2ccccc2)[C@H](CO)N1C(=O)Cc1cccnc1	nt	nt	-8
CN(C)C(=O)C[C@H]1C=C[C@@H](NC(=O)NC2CCCC2)[C@@H](CO)O1	nt	nt	-2
CC(C)N(Cc1ccccc1)C(=O)COC(=O)c1cnc(Cl)c(Cl)c1	0	42*	0
CN(CC(=O)Nc1cccc(Cl)c1)S(=O)(=O)c1ccc2c(c1)n(C)c(=O)c(=O)n2C	-2	4	0
CC(C)NC(=O)Nc1ccc2c(c1)CC(=O)N([C@@H](C)CO)C[C@@H](C)[C@@H](CN(C)C(=O)Nc1ccc(F)cc1)O2	nt	nt	-12
C[C@@H]1CN([C@H](C)CO)C(=O)c2cc(NS(=O)(=O)c3ccc(F)cc3)ccc2O[C@@H]1CN(C)Cc1ccc(C(=O)O)cc1	nt	nt	-8
C[C@@H]1CCCCO[C@H](CN(C)C(=O)CCC(F)(F)F)[C@@H](C)CN([C@@H](C)CO)C(=O)c2cc(NC(=O)Cc3ccccc3)ccc2O1	nt	nt	-2
CN1CCN(CCCN(Cc2cccs2)C(=S)Nc2ccc(Cl)cc2)CC1	-2	7	8
O=C(Nc1ccc2c(c1)[C@@H]1C[C@@H](CC(=O)N3CCOCC3)O[C@H](CO)[C@@H]1O2)C1CCOCC1	nt	nt	-7
Cc1ccc(Nc2nc(N)nc(CSc3nccn3C)n2)c(C)c1	-1	38*	1
COc1ccc(Oc2ncccc2NC(=O)c2cccc(C)c2C)cc1	0	-7	-8
Cc1cccc(C(=O)NCC(=O)NC(C)CCc2ccccc2)c1 (stereo not drawn)	0	32*	-1
O=C(NN1CCOCC1)c1cc(-c2ccc(Br)cc2)nc2ccccc12	0	59*	-6
COc1ccc(OC)c(/C=N/Nc2nncn2/N=C/c2cc(OC)ccc2OC)c1	0	-1	3
Cc1ccc(N(CC(=O)N2CCOCC2)S(C)(=O)=O)cc1	0	3	-7
Cc1[nH]n(-c2ccccc2)c(=O)c1/C=N\NC(=O)C1COc2ccccc2O1 (stereo not drawn)	0	-7	61*
Cc1ccc(S(=O)(=O)c2nc(NN(C)C)sc2Cl)cc1	9	120*	5
COCC(=O)Nc1ccc2c(c1)[C@@H]1C[C@H](CC(=O)N3CCCCC3)O[C@H](CO)[C@@H]1O2	nt	nt	-7
O=C(C[C@@H]1CC[C@H](NC(=O)Nc2ccccc2F)[C@@H](CO)O1)NCc1ccc(Cl)cc1	nt	nt	-8
CCCN(C)C[C@H]1OCCCC[C@H](C)Oc2ccc(NS(=O)(=O)c3c(C)noc3C)cc2C(=O)N([C@@H](C)CO)C[C@H]1C	nt	nt	-3
Nc1cc(C(=O)c2ccccc2)ccc1[N+](=O)[O-]	-2	37*	14
CNC[C@@H]1Oc2ccc(NC(=O)CCCN(C)C)cc2C(=O)N([C@H](C)CO)C[C@@H]1C	nt	nt	-7
Cn1c(=O)c2cc(S(=O)(=O)NCCC(=O)NCc3ccccc3Cl)ccc2n(C)c1=O	0	1	50*
SMILES	CAL PDZ FP-1	CAL PDZ FP-2	ARNT TACC3 PPI
O=C(NCCN1CCN(c2ccccc2)CC1)c1cccc(Cl)c1	-4	-2	0
Cc1nn(-c2ccccc2)c2nc(C(Cl)(Cl)Cl)[nH]c(=O)c12	-1	59*	3
CC(/C=N/NC(=O)c1ccccc1F)c1ccccc1 (stereo not drawn)	-1	-3	24
Oc1ccc(Cl)cc1C1=Nc2ccccc2N=C(c2ccco2)C1	-2	-1	-1
CC(C)CN(C(=O)CSc1nncn1-c1ccccc1)c1c(N)n(CC(C)C)c(=O)[nH]c1=O	-1	2	0
COc1ccccc1C(=O)Nc1ccc2c(c1)nc1n2CCN(Cc2ccccc2)C1	-4	-5	12
C[C@@H]1CCCCO[C@@H](CN(C)C(=O)c2ccccc2)[C@H](C)CN([C@H](C)CO)C(=O)c2cc(NC(=O)CCC(F)(F)F)ccc2O1	nt	nt	-8
C[C@@H]1CN([C@@H](C)CO)C(=O)c2cc(C#C[C@@H](C)O)cnc2O[C@H]1CN(C)CC1CCCCC1	nt	nt	-5
O=C(Nc1nnc(-c2ccccn2)o1)c1cccc(Cl)c1	-2	-1	52*
O=C(COC(=O)c1cc(-c2cccc3ccccc23)nc2ccccc12)NC1CCS(=O)(=O)C1 (stereo not drawn)	-2	-3	-1
CC(C)NC(=O)N(C)C[C@H]1Oc2c(NC(=O)C3CC3)cccc2C(=O)N([C@H](C)CO)C[C@H]1C	nt	nt	-5

From PubChem BioAssay
